Measured values from ChEMBL document CHEMBL1140729, “Synthesis and evaluation of 2'-hydroxyethyl trans-apovincaminate derivatives as antioxidant and cognitive enhancer agents” (J Med Chem, 2008).
Activity calls are given as the source filed them. No cut-off for these calls is given here.

Key:
Brain = assay: Inhibition of Fe2+-induced lipid peroxidation in rat brain homogenate; format: functional, tissue-based
In short: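 Whole rat brain homogenized in 9 vol ice-cold Krebs-Ringer/15 mM HEPES pH 7.4 with glucose, used fresh at 10 mg protein/ml. Preincubated with compound 20 min at 37 °C. LPO started with ferrous ammonium sulfate (200 µM Fe²⁺), run 20 min, stopped with TCA/HCl. TBA added to supernatant, boiled 20 min, OD read at 535 nm. IC50 obtained by sigmoid fit of 6–9 concentrations, triplicates.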

Rattus norvegicus [1] = species: Rattus norvegicus; assay: Inhibition of […] lipid peroxidation in rat brain microsome; format: functional
In short: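 Rat brain microsomes (78000 g pellet) in KCl at 0.2 mg protein per ml. Medium: 50 mM Tris-HCl pH 6.8, 0.2 mM FeCl3, 1 mM KH2PO4, 0.5 mM ADP, preincubated 20 min at 37 °C ± compound. LPO started with 0.4 mM NADPH, run 20 min, stopped with TCA/HCl. TBA boiled 10 min, OD read at 535 nm. IC50 obtained by sigmoid fit of 7–9 concentrations, triplicates.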

Mus musculus [2] = assay: Inhibition of diazepam-induced amnesia in NMRI mouse at 0.1 mg/kg, po by one-trial passive avoidance test; format: functional
In short: (§1)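 Male NMRI mice, 25–28 g, 10 per group. Anterograde amnesia induced by diazepam 3 mg/kg i.p. 30 min before the acquisition trial. Test compound given orally (0.1 or 10 mg/kg) 1 h before acquisition. Readout is latency to enter the dark chamber. Percent restoration P% = (T_treated+DIA − T_placebo+DIA)/(T_placebo − T_placebo+DIA) × 100.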

Mus musculus [3] = assay: Inhibition of diazepam-induced amnesia in NMRI mouse at 10 mg/kg, po by one-trial passive avoidance test; format: functional; in short: as §1
Rattus norvegicus [4] = assay: Protective effect against diazepam-induced learning-deficit in Wistar rat at 5 mg/kg, po by water labyrinth test; format: functional
In short: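 Male Wistar rats, 200–220 g, 10 per group. Diazepam 5 mg/kg i.p. in 5% Tween 80, given 30 min before the first swim. Compound given orally at 5 mg/kg 1 h before the first daily trial. Four-day water-labyrinth task with three choice points in water at 24 °C: one pretraining day, then three trials per day. Directional turning errors counted, 12 if the platform was not found in 5 min. Percent restoration calculated; ANOVA with Duncan test.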

Mus musculus [5] = assay: Effect on memory improvement in NMRI mouse at 10 mg/kg by passive avoidance test; format: functional, organism-based; set-up: dose 10 mg/kg; in short: as §1

IC50 (Brain) | IC50 (Rattus norvegicus [1]) | SMILES | inhibition in vivo at 0.1 mg/kg (Mus musculus [2]) | inhibition in vivo at 10 mg/kg (Mus musculus [3]) | Activity (Rattus norvegicus [4]) | Activity (Mus musculus [5])
31.5 µM | 1.3 µM | COC1=C(OC)C(=O)C(CCCCCCCCCCO)=C(C)C1=O [IDEBENONE] |  |  |  | 
14.6 µM | 2.7 µM | CC[C@@]12C=C(C(=O)OCCOC(=O)c3ccc(Cl)cc3)n3c4c(c5ccccc53)CCN(CCC1)[C@@H]42 | 3% | 15% |  | 
18.2 µM | 3.8 µM | CC[C@@]12C=C(C(=O)OCCOC(=O)c3ccccc3)n3c4c(c5ccccc53)CCN(CCC1)[C@@H]42 | 0% | 0% |  | 
 | > 30 µM | CC[C@@]12C=C(C(=O)OCCO)n3c4c(c5ccccc53)CCN(CCC1)[C@H]42 |  |  | 80.3% | 
14.4 µM | 3.5 µM | CCOC(=O)C1=C[C@]2(CC)CCCN3CCc4c(n1c1ccccc41)[C@H]32 |  |  |  | 
15.7 µM | 2.7 µM | CC[C@]12C=C(C(=O)OCCOC(=O)c3ccc(Cl)cc3)n3c4c(c5ccccc53)CCN(CCC1)[C@H]42 |  |  |  | 
21 µM | 5 µM | CCC(=O)OCCOC(=O)C1=C[C@]2(CC)CCCN3CCc4c(n1c1ccccc41)[C@H]32 | 16% | 4% |  | 
13.7 µM | 7 µM | CC[C@@]12C=C(C(=O)OCCO)n3c4c(c5ccccc53)CCN(CCC1)[C@@H]42 | 74% | 65% | 81.1% | Active
14.8 µM | 3.4 µM | CC[C@]12C=C(C(=O)OCCOC(=O)c3ccccc3)n3c4c(c5ccccc53)CCN(CCC1)[C@H]42 | 23% | 16% |  | 
15.8 µM | 4.4 µM | CCC(=O)OCCOC(=O)C1=C[C@@]2(CC)CCCN3CCc4c(n1c1ccccc41)[C@@H]32 | 64% | 24% |  | 

More lines, now with the values behind:

SMILES | IC50 (Brain) | IC50 (Rattus norvegicus [1]) | inhibition in vivo at 0.1 mg/kg (Mus musculus [2]) | inhibition in vivo at 10 mg/kg (Mus musculus [3]) | Activity (Rattus norvegicus [4]) | Activity (Mus musculus [5])
CC[C@]12C=C(C(=O)O)n3c4c(c5ccccc53)CCN(CCC1)[C@H]42 | 258 µM | > 300 µM |  |  |  | 
Cc1c(C)c2c(c(C)c1O)CCC(C)(CCCC(C)CCCC(C)CCCC(C)C)O2 (racemic) [alpha-TOCHOPHEROL] | 35.7 µM | 273 µM |  |  |  | 
CC[C@]12C=C(C(=O)OCCOC(C)=O)n3c4c(c5ccccc53)CCN(CCC1)[C@H]42 | 15.2 µM | 3.8 µM | 72% | 44% |  | Active
CC[C@@]12C=C(C(=O)OCCOC(C)=O)n3c4c(c5ccccc53)CCN(CCC1)[C@@H]42 | 9.8 µM | 3.6 µM | 79% | 100% |  | Active
CC[C@@]12C=C(C(=O)[O-])n3c4c(c5ccccc53)CCN(CCC1)[C@@H]42.[Na+] | 238 µM | > 300 µM |  |  | 71.3% | 
CCOC(=O)C1=C[C@@]2(CC)CCCN3CCc4c(n1c1ccccc41)[C@@H]32 | 13.4 µM | 3 µM |  |  |  | 
Cc1cc(C(C)(C)C)c(O)c(C(C)(C)C)c1 [BUTYLATED HYDROXYTOLUENE] | 6.2 µM | 3.2 µM |  |  |  | 
O=c1c(O)c(-c2ccc(O)c(O)c2)oc2cc(O)cc(O)c12 [QUERCETIN] | 10.7 µM | 8.5 µM |  |  |  | 
CC[C@@]12C=C(C(=O)O)n3c4c(c5ccccc53)CCN(CCC1)[C@H]42 |  |  |  |  | 66.7% | 
CC[C@]12C=C(C(=O)OCCO)n3c4c(c5ccccc53)CCN(CCC1)[C@H]42 | 13.6 µM | 9.1 µM | 50% | 56% |  | Active
CCOC(=O)C1=C[C@]2(CC)CCCN3CCc4c(n1c1ccccc41)[C@@H]32 [VINPOCETINE] | 209 µM | 137 µM | 0% | 100% | 56.6% | 
